High-throughput results deposited in PubChem BioAssay by several laboratories.
V-ATPase pHluor: alters yeast V-ATPase proton transport. 350,000 tested, 0.37% active. response, % at 10 µM. S. cerevisiae, pHLuorin cytosolic pH fluorescence; in the data active means response mostly above about 7.3%, no sharp cut-off; inactive means mostly below about 5.4%; further: actives read high
T cell HTS: T cell immune modulators affecting CD8 T cell-vesicle binding; 2C CD8+ T cell-vesicle binding, flow cytometry; active compounds read low; response (vesicle binding), % at 7 µM; 330,000 tested, 0.068% active;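 active means response, share of CD8 T cells binding vesicles, and their 90th percentile fluorescence all below set limits, cut at about 80% in these data, passing the limit was not always enough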;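 further: values below 100% mean blocked vesicle binding to the CD8+ T cells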
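incubation = binding step 1.5 h, 37 °C, antibody labelling 20 min, ice | test system = 2C mouse CD8+ T cells | read-out basis = percent CD8+ FL2 mean versus row control | controls = Peptide-free naked vesicles (low) and QL9 vesicles with 0.7% DMSO vehicle (high) | detection = flow cytometry of vesicle-bound cells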
rCAG RNA binder: binds r(CAG) RNA repeats; r(CAG) RNA repeat, TO-PRO-1 dye displacement fluorescence; inhibition, % at 3 µM; 370,000 tested, 1.3% active; AID 651821;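 active means inhibition above the plate cutoff, the mean of all test compounds on that plate plus 3 SD, cut at about 35% in these data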;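 further: 0% = DMSO alone and 100% = 100 µM mitoxantrone as full dye displacement; higher means more dye released from RNA so lower well fluorescence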
MPTP inh: inhibitors of mitochondrial permeability transition pore; 360,000 tested, 1.4% active; inhibition, % at 10 µM; AID 602449; isolated mouse mitochondria, Ca2+ swelling absorbance, 30 min;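 active means inhibition of 50% or more, scaled per plate between neutral and stimulator controls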;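 further: 0% = DMSO wells given calcium and 100% = 1 mM EGTA wells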
B2AR ag: activates human beta-2 adrenergic receptor causing internalization; P07550; Am2.2-beta2AR cells, FAP receptor internalization, flow cytometry; response, % (test concentration not listed); 340,000 tested, 0.43% active; AID 504454;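 active means response above a set limit, near 3 SD of response in nonfluorescent compounds, cut at about 42% in these data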
Target sequence (P07550 whole entry, looked up): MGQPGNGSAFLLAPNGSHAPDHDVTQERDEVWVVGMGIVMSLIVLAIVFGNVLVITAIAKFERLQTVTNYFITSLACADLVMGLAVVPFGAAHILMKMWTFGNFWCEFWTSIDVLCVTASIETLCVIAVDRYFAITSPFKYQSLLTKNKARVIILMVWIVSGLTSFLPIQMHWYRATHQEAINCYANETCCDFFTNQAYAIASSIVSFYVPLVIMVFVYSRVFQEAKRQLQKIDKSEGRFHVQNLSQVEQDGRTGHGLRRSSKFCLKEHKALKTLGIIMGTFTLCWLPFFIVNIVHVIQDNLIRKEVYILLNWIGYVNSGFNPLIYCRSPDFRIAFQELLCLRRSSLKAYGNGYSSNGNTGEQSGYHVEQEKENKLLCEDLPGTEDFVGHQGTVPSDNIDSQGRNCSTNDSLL
Granule exo inh: blocks lytic granule exocytosis | TALL-104 LAMP-1 surface exposure, flow cytometry; cells stimulated with thapsigargin and PMA | inhibition, % at 10 µM | 360,000 tested, 0.66% active | AID 651702;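 active means inhibition above about 55%, limit read from the data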
MPTP counter: Rhodamine 123 counter-screen of mitochondrial pore hits; AID 624504; shares compounds with MPTP inh; inhibition, % at 10 µM; 5,000 tested, 78% active; isolated mitochondria, membrane potential, Rhodamine 123 fluorescence; in the data active means inhibition above about 22%;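 further: 0% = DMSO vehicle and 100% = positive control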
* hit, by the source's call; i = inactive; · = no result given. The list is not random: actives were taken first. Their share in the collection is about 3.8%.

SMILES	V-ATPase pHluor	T cell HTS	rCAG RNA binder	MPTP inh	B2AR ag	Granule exo inh	MPTP counter
Oc1ccc(-c2nnc(SCC3CCCCC3)o2)cc1	0	378	-2	55*	12	-1	54*
O=C1COc2ccccc2C(c2nnnn2Cc2ccccc2)N1Cc1cccs1 (configuration not stated)	·	·	3	·	·	·	·
Oc1cc(Cl)cc(Cl)c1Cl	0	429	1	52*	12	2	80*
CC(C)c1noc2ncc(C(=O)c3cc(Cl)cc(Cl)c3O)cc12	·	369	47*	94*	1	2	105*
CCCCCCCCN1C(=O)[C@@H](CC(=O)NCc2cccc(C(F)(F)F)c2)C[C@@]2(C(=O)OC)C1=C[C@H](C(C)C)O[C@@H]2C1CC1	·	·	13	·	·	·	·
COC(=O)[C@]12C[C@H](CC(=O)NCc3cccs3)C(=O)N(Cc3ccco3)C1=C[C@H](COCc1ccccc1)O[C@@H]2C	·	·	4	·	·	·	·
CCSc1nnc(NC(=O)c2cccc(S(=O)(=O)N(C)c3ccc(C)cc3)c2)s1	-2	0	15	72*	-1	-2	73*
Nc1nc2ccc(Cl)cc2cc1C(=O)NCCc1ccc(Cl)cc1Cl	·	·	5	14	·	2	·
CCOC(=O)Cn1cc(/C=C/[N+](=O)[O-])c2ccccc21	1	312	4	2	22	-3	·
COc1ccccc1CCn1cnc(-c2cccc(Br)c2)c1CC(C)C	·	·	1	·	·	·	·
CCN1CCCCC(NC(=O)COCc2ccccc2)C1=O (configuration not stated)	·	·	2	·	·	·	·
CCOC(=O)C1=NN(c2ccc(OC)cc2)C2C(=O)N(c3ccccc3OC)C(=O)C12 (configuration not stated)	-1	122	3	1	-2	-4	·
c1csc(CNc2nc(NCC3CCCCC3)c3sccc3n2)c1	·	·	0	51*	·	-1	91*
COc1ccc(CCNC(=O)Nc2ccc3c(c2)[C@]2(CC(=O)N(CC(C)C)C2c2ccccc2)C(=O)N3C)cc1OC (some centres not stated)	·	·	1	·	·	·	·
Cc1nn(-c2ccccc2)c2ncc(C(=O)c3cc(Cl)ccc3O)cc12	0	321	10	62*	3	4	83*
Cc1cccc2cc(/C=N/NC(=O)c3ccccc3O)c(Cl)nc12	-1	246	6	91*	4	27	80*
COc1ccc(C(=O)Nc2ccc(C(=O)c3ccccc3)cc2)cc1	-3	718	2	62*	-5	9	41*
OCCN1CCN(CC/C=C2/c3ccccc3Sc3ccc(Cl)cc32)CC1	-4	526	2	94*	17	8	-21
COc1ccc(S(=O)(=O)Nc2ccc(Cc3ccncc3)cc2)cc1OC	-1	149	7	66*	-12	16	78*
O=C(CCN1C(=O)/C(=C/c2ccccc2)SC1=S)NNC(=O)c1cccnc1	-2	135	0	88*	-12	-2	74*
COc1ccc(Oc2cn[nH]c2-c2ccc(O)cc2O)cc1	-1	324	4	0	7	-4	·
c1ccc2c(C[C@@H]3CNCCN3CC3CCCCC3)cccc2c1	-5	438	10	54*	39	-7	-12
CCCCSCc1nc2nc(Cl)c(Cl)nc2[nH]1	4	·	1	72*	·	-1	83*
Cc1nc(C)c(C(=O)NCc2ccc(Cl)cc2)o1	-2	269	·	14	7	0	·
CC(C)C(C#CC1CC1)NCc1ccc2c(c1)OCO2 (configuration not stated)	·	·	1	·	·	·	·
Fc1cccc(Cl)c1-c1nnc2ccc3ccccc3n12	-2	826	5	51*	1	0	31*
C=CCN1C(C(=O)OC)CN(Cc2cn(Cc3ccc(F)cc3)nn2)CCS1(=O)=O (configuration not stated)	·	·	2	·	·	·	·
CO/N=C/c1ccc(N2CCN(C(=O)c3ccc(Cl)cc3Cl)CC2)c([N+](=O)[O-])c1	1	254	-1	78*	6	-2	60*
CN(C)[C@@H]1CCN(c2ccc3c(c2)OCCCN(C2CC2)S3(=O)=O)C1	·	·	2	·	·	·	·
